Here are results for 1 molecule from ChEMBL document CHEMBL1914422, “Activation of the c-Jun N-terminal kinase/activating transcription factor 3 (ATF3) pathway characterizes effective arylated diazeniumdiolate-based nitric oxide-releasing anticancer prodrugs” (J Med Chem, 2011).

A short description of assay [1]: Activation of JNK phosphorylation in human NCI-H1703 cells assessed as increase in ATF3 protein level at 1 uM within 2 hrs by Western blot analysis. In kind it is cell-based.
Assay [2] can be described thus: Activation of JNK phosphorylation at Thr183 and Tyr185 in human NCI-H1703 cells at 1 uM within 30 mins by Western blot analysis. The format is cell-based.
In assay [3] the test system is NCI-H1703. Nature of the assay: Cell cycle arrest in human NCI-H1703 cells assessed as accumulation at G2 phase at 1 uM after 6 hrs by FACS analysis (reference value: 8%). The format is functional. (In flow cytometry, cells or beads pass a laser one at a time.)
A short description of assay [4]: Activation of JNK phosphorylation in human NCI-H1703 cells assessed as increase in ATF3 mRNA level at 5 uM after 1.5 hrs by quantitative real-time PCR analysis relative to control. The format is cell-based. The method, boiled down:
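Cells were H1703 treated with compound or DMSO control. Total RNA was isolated and residual genomic DNA removed. ATF3 mRNA was measured by quantitative RT-PCR with β-actin as internal control. Reported as mean ± SE.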
Background: Quantitative PCR measures a nucleic acid by following its amplification.

For a further assay, the system named is NCI-H2122. Nature of the assay: Antiproliferative activity against human NCI-H2122 cells after 72 hrs by MTT assay. The format is functional, cell-based. The conditions noted are these: NCI-H2122, 72 h. The method in brief:
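Compounds (10 mM DMSO stocks, final DMSO ≤0.1%) added at increasing concentrations in PBS, incubated 72 h at 37 °C. MTT read-out, six repeats per concentration, at least two independent experiments.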

The subject of assay [5] is NCI-H1703. Nature of the assay: Antitumor activity against human NCI-H1703 cells xenografted in NCr nu/nu Charles river mouse assessed as tissue death in tumor at 6 umol/kg, iv administered 3 times a week for 3 weeks by H and E staining method relative to control. The format is functional, organism-based. The method, boiled down: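 Female athymic NCr-nu/nu mice, 7 weeks old, received 5×10^6 H1703 cells s.c. in the flank. Tumors excised 2 h after the last dose, H&E stained, and scored for areas of cell death against vehicle controls.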
Background: A xenograft is tissue or cells of one species grown in another, often human tumour cells in immunodeficient mice.

The subject of assay [6] is NCI-H1703. Nature of the assay: Antitumor activity against human NCI-H1703 cells xenografted in athymic NCr Charles river nu/nu mouse assessed as reduction of tumor weight at 6 umol/kg, iv administered 3 times a week for 3 weeks relative to vehicle treated control. In kind it is functional. Also noted: scale not given: the % may be the effect or the level left. The method, boiled down: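 H1703 cells (5×10^6) injected s.c. into the flank of 7-week-old female athymic NCr-nu/nu mice. Dosing began once tumors reached at least 2×2×2 mm (typically 4 weeks). Body weight recorded before each injection. Mice sacrificed 2 h after the last dose and tumors excised and weighed. 13–15 mice/group; Mann-Whitney test; mean ± SE.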

Active and inactive are the calls of the source. The rule behind the calls is not given here.

What is called IC50 is the concentration needed to halve the response being measured. For `CCOC(=O)N1CCN(/[N+]([O-])=N/Oc2ccc([N+](=O)[O-])cc2[N+](=O)[O-])CC1`, the outcome (in assay [1]; in assay [2]; with NCI-H1703 [5]) was Active. In addition, the Activity with NCI-H1703 [3] was 37%; in the assay on NCI-H1703 [6] it was 49%. Besides, the fold change (FC) in assay [4] is 10. This molecule gave a half-inhibitory concentration (IC50) with NCI-H2122 of 3.17 µM.
